Screening results: PubChem BioAssay, several laboratories
Only some compounds are listed: those with a hit (about 2.8% of all), similar ones and a draw of the others.
NPY Y1 blocker = NPY-Y1 receptor antagonists, primary screen, cell-based; Neuropeptide Y receptor type 1 (Homo sapiens), P25929; HEK293-CNG Y1 cells, membrane potential fluorescence; NPY at EC95, then isoproterenol; inhibition, % at 3.6 µM; 1% of 200,000 active; AID 1040, 2008;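 active = inhibition above the campaign mean inhibition of all tested compounds plus 3 SD, cut at about 20% in these data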
Target sequence (P25929 whole entry, looked up): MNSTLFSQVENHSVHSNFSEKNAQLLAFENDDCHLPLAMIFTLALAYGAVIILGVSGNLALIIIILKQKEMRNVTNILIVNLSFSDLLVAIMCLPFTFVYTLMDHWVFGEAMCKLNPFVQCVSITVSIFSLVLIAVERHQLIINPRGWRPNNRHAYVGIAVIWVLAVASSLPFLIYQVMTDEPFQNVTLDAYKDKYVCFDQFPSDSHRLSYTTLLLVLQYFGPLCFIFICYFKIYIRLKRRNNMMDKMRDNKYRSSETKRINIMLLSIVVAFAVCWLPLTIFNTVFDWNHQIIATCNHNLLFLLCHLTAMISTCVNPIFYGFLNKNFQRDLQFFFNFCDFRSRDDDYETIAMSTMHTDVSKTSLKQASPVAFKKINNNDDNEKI
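Material: HEK293 Y1/CNG channel cell line; also added: NPY (25 nM), isoproterenol (1 µM), Ro 20-1724 (25 µM); doses: one concentration, 3.6 µM, in 0.4% DMSO; schedule: compound incubation 1 h at room temperature, readout 45 min post-stimulation; technique: membrane potential fluorescence; measure: fluorescence ratio normalized to % inhibition between controls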
NPY2 pot ag = NPY-Y2 potentiators or agonists, primary screen, cell-based | Neuropeptide Y receptor type 2 (Homo sapiens), P49146 | cells expressing NPY-Y2, potentiator/agonist read-out | activation, % at 3.6 µM | 0.45% of 220,000 active | AID 1359, 2008; in the data active = activation above about 27%;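 also: cells stimulated with NPY near EC25 plus isoproterenol at EC100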
PGE2 EP2 inh = human EP2 receptor antagonists, primary screen, TR-FRET cAMP, C6 glioma cells | Prostaglandin E2 receptor EP2 subtype (Homo sapiens), P43116 | C6 glioma cells expressing human EP2; cells stimulated with saturating PGE2 | inhibition, % at 25 µM | 0.52% of 260,000 active | AID 1422, 2008;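 active = percent inhibition above 40 after rounding to a whole number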;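 also: rat C6 glioma host cells with rolipram phosphodiesterase inhibitor present; the protocol text gives 20 µM as final concentration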
NPY1 pot ag = NPY-Y1 receptor potentiators or agonists, primary screen, cell-based | Neuropeptide Y receptor type 1 (Homo sapiens), P25929 | NPY-Y1 expressing cells, potentiator/agonist activation | activation, % at 3.6 µM | 0.37% of 220,000 active; in the data active = activation above about 33%, passing the limit was not always enough;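 also: cells stimulated with NPY at EC10 then isoproterenol at EC100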
NPY-Y2 antag = NPY-Y2 receptor antagonists, primary screen, cell-based | NPY-Y2 expressing cells, antagonist mode | inhibition, % at 2.7 µM | 0.99% of 140,000 active | AID 793, 2007; in the data active = inhibition above about 17%
EP2 mod = EP2 receptor modulators, cAMP readout, primary screen, cell-based, HTRF cAMP, PGE2 stimulation. Prostaglandin E2 receptor EP2 subtype (Homo sapiens), P43116. EP2-expressing cells, cAMP HTRF FRET, PGE2 co-stimulation. induction, % at 25 µM. 0.83% of 260,000 active. AID 940, 2007;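 active = compounds whose cAMP rise, as percent of the full-agonist control response, exceeds 60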;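 also: rat C6 glioma line stably carrying human EP2 under a CMV promoter; the protocol text gives 20 µM as final concentration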
A number is an active result; ! = not confirmed by another sample.

What do the screens show for `O=C(CSc1ccc(-c2ccccc2)nn1)N1CCCC1`?
PGE2 EP2 inh: inactive; EP2 mod: inactive

What do the screens show for `COc1cc2c(cc1OC)-c1cc(Nc3ccccc3)nc(=O)n1CC2`?
NPY2 pot ag: inactive; PGE2 EP2 inh: inactive; NPY1 pot ag: inactive; EP2 mod: inactive

What do the screens show for `COc1cc(C(C(=O)NC2CCCCC2)N(C(=O)Cc2c[nH]c3ccccc23)c2ccccc2C)cc(OC)c1OC` (configuration not stated)?
NPY Y1 blocker: inactive; NPY2 pot ag: inactive; PGE2 EP2 inh: inactive; NPY1 pot ag: inactive; NPY-Y2 antag: inactive; EP2 mod: inactive

How did Cc1cccc2cc(C#N)c(N3CCCCC3)nc12 do in these assays?
PGE2 EP2 inh: inactive; EP2 mod: 73.8

What do the screens show for `O=C(O)C1=C/C(=C(/c2ccccc2)c2cc(C(=O)O)c(O)c3ccccc23)c2ccccc2C1=O`?
PGE2 EP2 inh: 40!; EP2 mod: inactive

How did COc1cc(C=O)ccc1OCCOCCOc1ccc(Cl)cc1 do in these assays?
NPY Y1 blocker: inactive; NPY2 pot ag: inactive; PGE2 EP2 inh: inactive; NPY1 pot ag: inactive; NPY-Y2 antag: inactive; EP2 mod: inactive

How did CCOc1ccccc1NC(=O)CSc1ncnc2sc3c(c12)CCC(C)C3 (configuration not stated) do in these assays?
PGE2 EP2 inh: inactive; EP2 mod: 65

Results for O=C(NC1CCCCC1)C(c1ccco1)N(C(=O)Cc1cccs1)c1ccc(F)cc1 (configuration not stated) ?
PGE2 EP2 inh: inactive; EP2 mod: 66.2

Results for Cc1nc2cc(C)c(C)cc2s1 ?
NPY Y1 blocker: inactive; NPY2 pot ag: inactive; PGE2 EP2 inh: inactive; NPY1 pot ag: inactive; EP2 mod: inactive

Results for C=CCSc1nc(N)c(C#N)c(-c2ccc(C)cc2)c1C#N ?
NPY Y1 blocker: inactive; NPY2 pot ag: 45; PGE2 EP2 inh: inactive; NPY1 pot ag: 45; NPY-Y2 antag: inactive; EP2 mod: inactive

How did O=C(NC1CCCC1)C(c1ccsc1)N(Cc1ccco1)C(=O)Cc1cccs1 (configuration not stated) do in these assays?
NPY Y1 blocker: 61.9; NPY2 pot ag: inactive; PGE2 EP2 inh: inactive; NPY1 pot ag: inactive; NPY-Y2 antag: 38.0; EP2 mod: inactive

Results for Cc1ccc(C)c(NC(=O)Cn2nnc(-c3cccs3)n2)c1 ?
PGE2 EP2 inh: inactive; EP2 mod: inactive

How did c1ccc(N2CCN(Cc3ccnc4ccccc34)CC2)cc1 do in these assays?
NPY Y1 blocker: inactive; NPY2 pot ag: inactive; PGE2 EP2 inh: inactive; NPY1 pot ag: inactive; NPY-Y2 antag: inactive; EP2 mod: inactive

Results for COc1cc(C=O)c(Br)cc1OCC(=O)NCCc1ccccc1 ?
NPY Y1 blocker: inactive; NPY2 pot ag: inactive; PGE2 EP2 inh: inactive; NPY1 pot ag: inactive; EP2 mod: inactive

How did Cc1cc(C)c2nc(N3CCN(C)CC3)c(C#N)cc2c1 do in these assays?
NPY Y1 blocker: 52; NPY2 pot ag: inactive; PGE2 EP2 inh: inactive; NPY1 pot ag: inactive; NPY-Y2 antag: 26; EP2 mod: inactive

What do the screens show for `CN(C)CCCN1CCC2(CCC(C(C)(C)C)CC2)CC1`?
PGE2 EP2 inh: 51.0; EP2 mod: inactive

What do the screens show for `O=C(c1c[nH]c2ccc(F)cc2c1=O)N1CCCCCC1`?
NPY Y1 blocker: inactive; NPY2 pot ag: inactive; PGE2 EP2 inh: inactive; NPY1 pot ag: inactive; NPY-Y2 antag: inactive; EP2 mod: inactive

How did Cc1c(O)c(CN2CCCC2)cc2c3c(c(=O)oc12)CCC3 do in these assays?
NPY Y1 blocker: inactive; NPY2 pot ag: inactive; PGE2 EP2 inh: inactive; NPY1 pot ag: inactive; NPY-Y2 antag: inactive; EP2 mod: inactive

Results for CCOC(=O)c1c(NC(=O)COc2cccc3c2CCN(CC)C3=O)sc2c1CCC2 ?
NPY Y1 blocker: inactive; NPY2 pot ag: inactive; PGE2 EP2 inh: inactive; NPY1 pot ag: inactive; NPY-Y2 antag: inactive; EP2 mod: 63.7

What do the screens show for `O=C(/C=C/c1cccc2ccccc12)NCCC1=CCCCC1`?
NPY Y1 blocker: 32; NPY2 pot ag: inactive; NPY1 pot ag: inactive; NPY-Y2 antag: 22; EP2 mod: inactive

How did Cc1cc(C)c2c(SCc3ccc(Cl)cc3Cl)nc(N)nc2n1 do in these assays?
PGE2 EP2 inh: 47.1; EP2 mod: inactive

Results for Cc1c(O)c(CN2CCCC2)cc2c1oc(=O)c1ccccc12 ?
NPY Y1 blocker: inactive; NPY2 pot ag: 57; PGE2 EP2 inh: inactive; NPY1 pot ag: 65; NPY-Y2 antag: inactive; EP2 mod: inactive

Results for NC(=NCCC[C@H](N)C(=O)O)NO ?
PGE2 EP2 inh: inactive; EP2 mod: inactive

What do the screens show for `CC(C)C1=C[C@@]23CC[C@@H]4[C@](C)(CCC[C@@]4(C)C(=O)O)[C@@H]2C[C@@H]1[C@H](C(=O)O)[C@@H]3C(=O)O`?
PGE2 EP2 inh: 50; EP2 mod: inactive

How did COc1ccc2cc(C#N)c(SCC(=O)N3CCCC(C)C3)nc2c1 (configuration not stated) do in these assays?
PGE2 EP2 inh: inactive; EP2 mod: inactive

What do the screens show for `Cc1cccc(NC(=O)c2c(-c3ccccc3)noc2C)n1`?
NPY Y1 blocker: inactive; NPY2 pot ag: inactive; PGE2 EP2 inh: 43; NPY1 pot ag: inactive; EP2 mod: inactive

What do the screens show for `S=c1nc(-c2cc(Cl)ccc2Cl)[nH][nH]1`?
NPY Y1 blocker: inactive; NPY2 pot ag: inactive; PGE2 EP2 inh: 41; NPY1 pot ag: inactive; EP2 mod: inactive

Results for CCOC(=O)c1c(-c2ccccc2)csc1NC(=O)C1CCCO1 (configuration not stated) ?
NPY Y1 blocker: inactive; NPY2 pot ag: inactive; PGE2 EP2 inh: inactive; NPY1 pot ag: inactive; NPY-Y2 antag: inactive; EP2 mod: 64!

Results for O=C(COc1ccc(Cl)cc1)n1cnnc1 ?
PGE2 EP2 inh: inactive; EP2 mod: inactive

How did c1ccc2c(c1)oc1c(Nc3ccc4c(c3)OCO4)ncnc12 do in these assays?
NPY Y1 blocker: inactive; NPY2 pot ag: inactive; PGE2 EP2 inh: inactive; NPY1 pot ag: inactive; NPY-Y2 antag: inactive; EP2 mod: inactive

How did COc1ccc(OCC(O)CN2CCCCC2)cc1 (configuration not stated) do in these assays?
NPY Y1 blocker: inactive; NPY2 pot ag: inactive; PGE2 EP2 inh: inactive; NPY1 pot ag: inactive; NPY-Y2 antag: inactive; EP2 mod: inactive

What do the screens show for `CC1CCc2c(sc3ncnc(SCC(=O)c4ccccc4)c23)C1` (configuration not stated)?
NPY Y1 blocker: inactive; NPY2 pot ag: inactive; PGE2 EP2 inh: inactive; NPY1 pot ag: inactive; NPY-Y2 antag: inactive; EP2 mod: inactive

How did Cc1cccc(OCC(O)CN2CCNCC2)c1 (configuration not stated) do in these assays?
PGE2 EP2 inh: inactive; EP2 mod: inactive
